Columns and labels:
human FXR = target: T1, human FXR (Homo sapiens, UniProt Q96RI1); assay: cell-based luciferase reporter assay; settings: for inhibition at 10 µM: HEK-293T
T1 sequence (Q96RI1 1-486): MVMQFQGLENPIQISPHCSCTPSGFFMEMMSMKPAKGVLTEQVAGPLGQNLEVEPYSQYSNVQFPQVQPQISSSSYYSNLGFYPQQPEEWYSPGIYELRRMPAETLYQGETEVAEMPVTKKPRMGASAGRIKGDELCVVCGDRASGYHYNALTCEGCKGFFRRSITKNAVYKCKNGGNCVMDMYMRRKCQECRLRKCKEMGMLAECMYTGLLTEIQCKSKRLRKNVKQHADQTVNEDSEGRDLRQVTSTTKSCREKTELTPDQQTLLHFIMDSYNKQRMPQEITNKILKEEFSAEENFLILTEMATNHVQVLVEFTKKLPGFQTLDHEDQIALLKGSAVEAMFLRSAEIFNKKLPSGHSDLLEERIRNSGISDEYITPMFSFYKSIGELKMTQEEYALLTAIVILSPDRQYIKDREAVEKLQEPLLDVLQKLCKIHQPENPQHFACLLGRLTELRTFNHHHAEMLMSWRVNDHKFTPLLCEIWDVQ
Procedure, shortened: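 HEK293T cells transiently cotransfected with a human FXR expression vector and an SHP promoter luciferase reporter (SHP-luc). Transactivation was driven by GW4064 at 10 μM, with or without test compound. FXR-dependent reporter activity was read as luciferase signal.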

[1] = Cell-Titer Blue cytotoxicity assay; assay type: cell-based; settings: human, HEK293T cells
FXR = settings: read-out: IC50 FXR antagonist; cited from earlier work

SMILES | IC50 (human FXR) [µM] | inhibition at 10 µM (human FXR) [%] | viability [1] [%] | viability at 10 µM [1] [%] | IC50 (FXR) [µM]
C[C@H](CCC(=O)NCCS(=O)(=O)O)[C@H]1CC[C@H]2[C@@H]3[C@@H](O)C[C@@H]4C[C@H](O)CC[C@]4(C)[C@H]3CC[C@]12C [TUDCA, tauroursodeoxycholic acid] |  |  |  |  | 75.1
CC(=O)O[C@@H]1CC[C@]2(C)C(=O)[C@H](C3CC[C@H]([C@H](C)CCCC(C)C)[C@@]3(C)CC(=O)O)CC[C@H]2C1 (stereo partly shown) [Compound 3a] |  | 54.7 ± 6.2 |  | > 100 | 
CC(=O)O[C@H]1CC[C@]2(C)C(=O)[C@H](C3CC[C@H]([C@H](C)CCCC(C)C)[C@@]3(C)CC(=O)O)CC[C@H]2C1 (stereo partly shown) [Compound 3b] |  | 24.9 ± 2 |  | > 100 | 
C[C@H](CCC(=O)NCC(=O)O)[C@H]1CC[C@H]2[C@@H]3[C@@H](O)C[C@@H]4C[C@H](O)CC[C@]4(C)[C@H]3CC[C@]12C [GUDCA, glycoursodeoxycholic acid] |  |  |  |  | 77.2

More lines, main results first:

IC50 (human FXR) [µM] | inhibition at 10 µM (human FXR) [%] | SMILES | viability [1] [%] | viability at 10 µM [1] [%] | IC50 (FXR) [µM]
7.7 | 85.8 ± 2.4 | CC(C)CCC[C@@H](C)[C@H]1CCC([C@@H]2CC[C@H]3C[C@H](O)CC[C@]3(C)C2=O)[C@]1(C)CCCC(=O)O (stereo partly shown) [Compound 8] | 41.1 | > 100 | 
27.3 |  | C[C@H](CCC(=O)O)[C@H]1CC[C@H]2[C@@H]3[C@H](O)[C@H](O)[C@@H]4C[C@H](O)CC[C@]4(C)[C@H]3CC[C@]12C [HCA, hyocholic acid, reference compound] | > 100 |  | 70.1
 | 14.1 ± 4.1 | CC(C)CCC[C@@H](C)[C@H]1CCC([C@@H]2CC[C@H]3C[C@@H](O)CC[C@]3(C)C2=O)[C@]1(C)CC(=O)O (stereo partly shown) [Compound 4b] |  | > 100 | 
 | 76.3 ± 1.9 | CC(C)CCC[C@@H](C)[C@H]1CCC([C@@H]2CC[C@H]3C[C@H](O)CC[C@]3(C)C2=O)[C@]1(C)C/C=C/C(=O)O (stereo partly shown) [Compound 7] |  | > 100 | 
 | 53.1 ± 4.9 | CC(C)CCC[C@@H](C)[C@H]1CCC([C@@H]2CC[C@H]3C[C@H](O)CC[C@]3(C)C2=O)[C@]1(C)CC(=O)O (stereo partly shown) [Compound 4a] |  | > 100 | 
